{
  "source": "ChEMBL document CHEMBL4359913",
  "about": "“Identification and characterization of benzo[d]oxazol-2(3H)-one derivatives as the first potent and selective small-molecule inhibitors of chromodomain protein CDYL” (Eur J Med Chem, 2019)",
  "key": {"[1]": {"molecular_target": "T1, Chromodomain Y-like protein (Mus musculus) (UniProt Q9WTK2)", "T1 sequence (whole entry)": "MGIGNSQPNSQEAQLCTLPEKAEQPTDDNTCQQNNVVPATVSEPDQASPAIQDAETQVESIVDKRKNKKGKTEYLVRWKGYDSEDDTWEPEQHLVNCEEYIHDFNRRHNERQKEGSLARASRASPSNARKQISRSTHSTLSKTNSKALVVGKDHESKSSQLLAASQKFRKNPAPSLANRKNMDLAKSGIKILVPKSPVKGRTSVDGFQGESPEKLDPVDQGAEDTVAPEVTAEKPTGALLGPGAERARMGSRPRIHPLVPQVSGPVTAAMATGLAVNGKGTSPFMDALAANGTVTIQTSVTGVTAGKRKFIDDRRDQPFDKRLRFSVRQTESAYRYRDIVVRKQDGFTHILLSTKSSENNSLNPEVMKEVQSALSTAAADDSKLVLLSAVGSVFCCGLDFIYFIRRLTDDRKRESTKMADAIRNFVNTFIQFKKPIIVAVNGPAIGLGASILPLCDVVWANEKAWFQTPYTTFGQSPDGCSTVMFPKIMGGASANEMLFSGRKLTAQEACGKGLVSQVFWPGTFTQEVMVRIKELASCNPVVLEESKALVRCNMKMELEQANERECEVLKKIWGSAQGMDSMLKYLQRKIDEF", "assay": "Inhibition of CDYL in C57BL/6 mouse hippocampal neurons as increase in MYT1 mRNA expression at 150 uM incubated for 24 hrs by RT-qPCR analysis", "outline": "(§1)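 Mouse cortical or hippocampal neurons, dissociated with trypsin and kept in Neurobasal/B27, treated with 150 µM compound for 24 h. mRNA measured by SYBR green RT-qPCR with the 2^-ΔΔCt method, GAPDH as reference, relative to DMSO. Mean ± S.E.M. of triplicate experiments, Student's t-test.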"}, "[2]": {"molecular_target": "T2, Chromodomain Y-like protein (Homo sapiens) (UniProt Q9Y232)", "T2 sequence (whole entry)": "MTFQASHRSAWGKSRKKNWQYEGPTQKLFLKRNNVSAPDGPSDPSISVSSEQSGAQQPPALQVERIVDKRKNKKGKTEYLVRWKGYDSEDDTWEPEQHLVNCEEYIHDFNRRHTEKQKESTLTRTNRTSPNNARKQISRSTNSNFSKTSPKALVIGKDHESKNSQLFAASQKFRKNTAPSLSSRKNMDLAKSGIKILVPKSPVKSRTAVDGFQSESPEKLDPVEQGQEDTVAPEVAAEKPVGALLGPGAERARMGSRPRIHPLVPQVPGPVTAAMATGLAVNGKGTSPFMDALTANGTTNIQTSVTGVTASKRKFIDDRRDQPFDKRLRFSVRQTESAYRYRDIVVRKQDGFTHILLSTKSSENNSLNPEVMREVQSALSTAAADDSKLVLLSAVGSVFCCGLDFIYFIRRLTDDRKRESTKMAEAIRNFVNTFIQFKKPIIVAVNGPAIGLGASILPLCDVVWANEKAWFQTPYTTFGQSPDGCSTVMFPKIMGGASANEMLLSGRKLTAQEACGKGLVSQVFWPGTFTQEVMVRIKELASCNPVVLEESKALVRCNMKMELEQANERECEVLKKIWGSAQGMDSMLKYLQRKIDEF", "assay": "Inhibition of CDYL in human SH-SY5Y cells assessed as increase in BDNF mRNA expression incubated for 24 hrs by RT-qPCR analysis", "format": "cell-based", "outline": "(§2)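 SH-SY5Y or HEK-293T cells grown in DMEM with 10% FBS and treated with compound for 24 h. mRNA quantified by SYBR green RT-qPCR after DNase treatment, 2^-ΔΔCt method with GAPDH as reference, relative to DMSO. Mean ± S.E.M. of triplicate experiments, Student's t-test.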"}, "[3]": {"molecular_target": "T2, Chromodomain Y-like protein (Homo sapiens)", "assay": "Inhibition of CDYL in human HEK293T cells assessed as increase in BDNF mRNA expression at 50 to 200 uM incubated for 24 hrs by RT-qPCR analysis", "format": "cell-based", "outline": "as §2"}, "[4]": {"molecular_target": "T2, Chromodomain Y-like protein (Homo sapiens)", "assay": "Inhibition of CDYL in human HEK293T cells assessed as increase in VGF mRNA expression at 50 to 200 uM incubated for 24 hrs by RT-qPCR analysis", "format": "cell-based", "outline": "as §2"}, "[5]": {"molecular_target": "T2, Chromodomain Y-like protein (Homo sapiens)", "assay": "Inhibition of CDYL in human SH-SY5Y cells assessed as decrease in enrichment of CDYL at MYT1 promoter site at 150 uM incubated for 24 hrs by ChIP-qPCR analysis", "format": "cell-based", "outline": "(§3)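 About 1×10^7 SH-SY5Y cells given 150 µM compound or DMSO for 24 h, fixed in 1% formaldehyde for 10 min. Chromatin immunoprecipitated overnight-style (12 h, 4 °C) with CDYL or H3K27me3 antibody, captured on Protein A/G beads, washed, decrosslinked at 65 °C. Promoter DNA quantified by qPCR, mean ± S.E.M. of triplicate experiments, Student's t-test.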"}, "SH-SY5Y [6]": {"system": "SH-SY5Y", "assay": "Effect on CDYL recruitment onto HOXA3 promoter site in human SH-SY5Y cells at 150 uM incubated for 24 hrs by ChIP-qPCR analysis", "format": "functional, cell-based", "outline": "as §3"}, "[7]": {"molecular_target": "T2, Chromodomain Y-like protein (Homo sapiens)", "assay": "Inhibition of CDYL in human SH-SY5Y cells assessed as decrease in enrichment of H3K27me3 at MYT1 promoter site at 150 uM incubated for 24 hrs by ChIP-qPCR analysis", "format": "cell-based", "outline": "as §3"}, "[8]": {"molecular_target": "T2, Chromodomain Y-like protein (Homo sapiens)", "assay": "Inhibition of CDYL in human SH-SY5Y cells assessed as decrease in enrichment of H3K27me3 at VGF promoter site at 150 uM incubated for 24 hrs by ChIP-qPCR analysis", "format": "cell-based", "outline": "as §3"}, "SH-SY5Y [9]": {"system": "SH-SY5Y", "assay": "Effect on enrichment of H3K27me3 at HOXA3 promoter site in human SH-SY5Y cells at 150 uM incubated for 24 hrs by ChIP-qPCR analysis", "format": "functional, cell-based", "outline": "as §3"}, "[10]": {"molecular_target": "T1, Chromodomain Y-like protein (Mus musculus)", "assay": "Inhibition of CDYL in C57BL/6 mouse hippocampal neurons as increase in BDNF mRNA expression at 150 uM incubated for 24 hrs by RT-qPCR analysis", "outline": "as §1"}, "[11]": {"molecular_target": "T1, Chromodomain Y-like protein (Mus musculus)", "assay": "Inhibition of CDYL in C57BL/6 mouse hippocampal neurons as increase in VGF mRNA expression at 150 uM incubated for 24 hrs by RT-qPCR analysis", "outline": "as §1"}, "[12]": {"molecular_target": "T1, Chromodomain Y-like protein (Mus musculus)", "assay": "Inhibition of CDYL in C57BL/6 mouse cortical neurons as increase in BDNF mRNA expression at 150 uM incubated for 24 hrs by RT-qPCR analysis", "outline": "as §1"}, "[13]": {"molecular_target": "T1, Chromodomain Y-like protein (Mus musculus)", "assay": "Inhibition of CDYL in C57BL/6 mouse cortical neurons as increase in VGF mRNA expression at 150 uM incubated for 24 hrs by RT-qPCR analysis", "outline": "as §1"}, "[14]": {"molecular_target": "T1, Chromodomain Y-like protein (Mus musculus)", "assay": "Inhibition of CDYL in C57BL/6 mouse cortical neurons assessed as induction of dendritic branching at 150 uM incubated for 24 hrs by DAPI staining confocal microscopic method", "outline": "(§4)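 Mouse hippocampal or cortical neurons on poly-D-lysine given 150 µM compound or DMSO at DIV 5 for 24 h, then fixed in 4% PFA. Stained for MAP2 with DAPI nuclei and imaged by confocal microscopy. Dendrite crossings counted by Sholl analysis at 10 µm intervals. Mean ± S.E.M. of triplicates, Student's t-test.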"}, "[15]": {"molecular_target": "T1, Chromodomain Y-like protein (Mus musculus)", "assay": "Inhibition of CDYL in C57BL/6 mouse hippocampal neurons assessed as induction of dendritic branching at 150 uM incubated for 24 hrs by DAPI staining confocal microscopic method", "outline": "as §4"}},
  "note": "Activity calls are given as the source filed them. The rule behind the calls is not given here.",
  "data": [
    {"smiles": "O=C(Cn1c(=O)oc2ccccc21)N1CCC(N2CCCC2)CC1", "values": [
      {"measurement": "Activity", "setting": "[1]", "result": "Active"},
      {"measurement": "Activity", "setting": "[2]", "result": "Dose-dependent effect"},
      {"measurement": "Activity", "setting": "[3]", "result": "Active"},
      {"measurement": "Activity", "setting": "[4]", "result": "Active"},
      {"measurement": "inhibition", "setting": "[5]", "result": "Active"},
      {"measurement": "Activity", "setting": "SH-SY5Y [6]", "result": "inactive"},
      {"measurement": "inhibition", "setting": "[7]", "result": "Active"},
      {"measurement": "inhibition", "setting": "[8]", "result": "Active"},
      {"measurement": "Activity", "setting": "SH-SY5Y [9]", "result": "inactive"},
      {"measurement": "Activity", "setting": "[10]", "result": "Active"},
      {"measurement": "Activity", "setting": "[11]", "result": "Active"},
      {"measurement": "Activity", "setting": "[12]", "result": "Active"},
      {"measurement": "Activity", "setting": "[13]", "result": "Active"},
      {"measurement": "Activity", "setting": "[14]", "result": "Active"},
      {"measurement": "Activity", "setting": "[15]", "result": "Active"}
    ]}
  ]
}
